System: Fibroblast
Experiment: Multiplex assay against human fibroblast
Format: toxicity, cell-based
In short: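 Tubulin, mitochondrial-mass and membrane-permeability phenotypes are per cents of healthy-nucleus cells. Cells were gated by CellPathfinder machine learning into Hoechst high-intensity objects or normal cells, normal cells into healthy, pyknosed or fragmented nuclei, and pyknosed cells into mitotic or apoptotic. Before that, live cells stained at seeding with Hoechst33342, BioTracker Green Microtubule Cytoskeleton Dye, MitoTracker Red and Annexin V Alexa Fluor 680 were imaged on a CQ1 microscope at 37°C and 5% CO2 after compound addition.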

[1] = 12 h, 1 µM, compound concentration 1 uM, replicate 1
[2] = 12 h, 1 µM, compound concentration 1 uM, replicate 2
[3] = 12 h, 10 µM, compound concentration 10 uM, replicate 1
[4] = 12 h, 10 µM, compound concentration 10 uM, replicate 2
[5] = 24 h, 1 µM, compound concentration 1 uM, replicate 1
[6] = 24 h, 1 µM, compound concentration 1 uM, replicate 2
[7] = 24 h, 10 µM, compound concentration 10 uM, replicate 1
[8] = 24 h, 10 µM, compound concentration 10 uM, replicate 2
[9] = 48 h, 1 µM, compound concentration 1 uM, replicate 1
[10] = 48 h, 1 µM, compound concentration 1 uM, replicate 2
[11] = 48 h, 10 µM, compound concentration 10 uM, replicate 1
[12] = 48 h, 10 µM, compound concentration 10 uM, replicate 2

CN(C)C/C=C/C(=O)Nc1ccc(C(=O)N2CCCC(Nc3ncc(Cl)c(-c4c[nH]c5ccccc45)n3)C2)cc1 (centres undefined)
Population Apoptotic (%) [1]: 48%
Population Fragmented Nuclei (%) [1]: 15%
Population Healthy Nuclei (%) [1]: 64%
Population Hoechst High Intensity Objects (%) [1]: 2%
Population Membrane Permeable-Phenotype (%) [1]: 2%
Population Mitochondria Different-Phenotype (%) [1]: 11%
Population Mitotic Cells (%) [1]: 51%
Population Normal (%) [1]: 97%
Population Pyknosed Nuclei (%) [1]: 19%
Population Tubulin-Different-Phenotype (%) [1]: 40%
Total Cell Count [1]: 152
Population Apoptotic (%) [2]: 46%
Population Fragmented Nuclei (%) [2]: 21%
Population Healthy Nuclei (%) [2]: 53%
Population Hoechst High Intensity Objects (%) [2]: 6%
Population Membrane Permeable-Phenotype (%) [2]: 3%
Population Mitochondria Different-Phenotype (%) [2]: 13%
Population Mitotic Cells (%) [2]: 53%
Population Normal (%) [2]: 93%
Population Pyknosed Nuclei (%) [2]: 25%
Total Cell Count [2]: 182
Population Apoptotic (%) [3]: 59%
Population Fragmented Nuclei (%) [3]: 18%
Population Healthy Nuclei (%) [3]: 53%
Population Hoechst High Intensity Objects (%) [3]: 4%
Population Membrane Permeable-Phenotype (%) [3]: 1%
Population Mitochondria Different-Phenotype (%) [3]: 37%
Population Mitotic Cells (%) [3]: 40%
Population Normal (%) [3]: 95%
Population Pyknosed Nuclei (%) [3]: 27%
Population Tubulin-Different-Phenotype (%) [3]: 77%
Total Cell Count [3]: 140
Population Apoptotic (%) [4]: 48%
Population Fragmented Nuclei (%) [4]: 23%
Population Healthy Nuclei (%) [4]: 41%
Population Hoechst High Intensity Objects (%) [4]: 8%
Population Membrane Permeable-Phenotype (%) [4]: 12%
Population Mitochondria Different-Phenotype (%) [4]: 19%
Population Mitotic Cells (%) [4]: 51%
Population Normal (%) [4]: 91%
Population Pyknosed Nuclei (%) [4]: 35%
Population Tubulin-Different-Phenotype (%) [4]: 58%
Total Cell Count [4]: 147
Population Apoptotic (%) [5]: 68%
Population Fragmented Nuclei (%) [5]: 25%
Population Healthy Nuclei (%) [5]: 48%
Population Hoechst High Intensity Objects (%) [5]: 7%
Population Membrane Permeable-Phenotype (%) [5]: 2%
Population Mitochondria Different-Phenotype (%) [5]: 7%
Population Mitotic Cells (%) [5]: 31%
Population Normal (%) [5]: 92%
Population Pyknosed Nuclei (%) [5]: 26%
Population Tubulin-Different-Phenotype (%) [5]: 40%
Total Cell Count [5]: 155
Population Apoptotic (%) [6]: 37%
Population Fragmented Nuclei (%) [6]: 26%
Population Healthy Nuclei (%) [6]: 49%
Population Membrane Permeable-Phenotype (%) [6]: 10%
Population Mitochondria Different-Phenotype (%) [6]: 10%
Population Mitotic Cells (%) [6]: 62%
Population Pyknosed Nuclei (%) [6]: 23%
Population Tubulin-Different-Phenotype (%) [6]: 54%
Total Cell Count [6]: 181
Population Apoptotic (%) [7]: 65%
Population Fragmented Nuclei (%) [7]: 13%
Population Healthy Nuclei (%) [7]: 49%
Population Hoechst High Intensity Objects (%) [7]: 2%
Population Membrane Permeable-Phenotype (%) [7]: 0%
Population Mitochondria Different-Phenotype (%) [7]: 52%
Population Mitotic Cells (%) [7]: 34%
Population Normal (%) [7]: 97%
Population Pyknosed Nuclei (%) [7]: 37%
Population Tubulin-Different-Phenotype (%) [7]: 84%
Total Cell Count [7]: 119
Population Apoptotic (%) [8]: 47%
Population Fragmented Nuclei (%) [8]: 30%
Population Healthy Nuclei (%) [8]: 42%
Population Hoechst High Intensity Objects (%) [8]: 6%
Population Membrane Permeable-Phenotype (%) [8]: 5%
Population Mitochondria Different-Phenotype (%) [8]: 35%
Population Mitotic Cells (%) [8]: 52%
Population Normal (%) [8]: 93%
Population Pyknosed Nuclei (%) [8]: 27%
Population Tubulin-Different-Phenotype (%) [8]: 72%
Total Cell Count [8]: 149
Population Apoptotic (%) [9]: 63%
Population Fragmented Nuclei (%) [9]: 33%
Population Healthy Nuclei (%) [9]: 36%
Population Hoechst High Intensity Objects (%) [9]: 10%
Population Membrane Permeable-Phenotype (%) [9]: 2%
Population Mitochondria Different-Phenotype (%) [9]: 20%
Population Mitotic Cells (%) [9]: 36%
Population Normal (%) [9]: 90%
Population Pyknosed Nuclei (%) [9]: 30%
Population Tubulin-Different-Phenotype (%) [9]: 48%
Total Cell Count [9]: 150
Population Apoptotic (%) [10]: 60%
Population Fragmented Nuclei (%) [10]: 35%
Population Healthy Nuclei (%) [10]: 40%
Population Hoechst High Intensity Objects (%) [10]: 8%
Population Membrane Permeable-Phenotype (%) [10]: 8%
Population Mitochondria Different-Phenotype (%) [10]: 25%
Population Mitotic Cells (%) [10]: 40%
Population Normal (%) [10]: 91%
Population Pyknosed Nuclei (%) [10]: 24%
Population Tubulin-Different-Phenotype (%) [10]: 68%
Total Cell Count [10]: 158
Population Apoptotic (%) [11]: 77%
Population Fragmented Nuclei (%) [11]: 28%
Population Healthy Nuclei (%) [11]: 20%
Population Hoechst High Intensity Objects (%) [11]: 14%
Population Membrane Permeable-Phenotype (%) [11]: 0%
Population Mitochondria Different-Phenotype (%) [11]: 55%
Population Mitotic Cells (%) [11]: 22%
Population Normal (%) [11]: 85%
Population Pyknosed Nuclei (%) [11]: 51%
Population Tubulin-Different-Phenotype (%) [11]: 66%
Total Cell Count [11]: 103
Population Apoptotic (%) [12]: 68%
Population Fragmented Nuclei (%) [12]: 27%
Population Healthy Nuclei (%) [12]: 41%
Population Hoechst High Intensity Objects (%) [12]: 13%
Population Membrane Permeable-Phenotype (%) [12]: 17%
Population Mitochondria Different-Phenotype (%) [12]: 29%
Population Mitotic Cells (%) [12]: 31%
Population Normal (%) [12]: 86%
Population Pyknosed Nuclei (%) [12]: 30%
Population Tubulin-Different-Phenotype (%) [12]: 80%
Total Cell Count [12]: 130

— ChEMBL document CHEMBL5058577, “EUbOPEN Chemogenomics Library 2 (Multiplex)” (2022)
